Test results taken from ChEMBL document CHEMBL1134395, “Angular methoxy-substituted furo- and pyranoquinolinones as blockers of the voltage-gated potassium channel Kv1.3” (J Med Chem, 2001).
“And” between values parts separate entries of the source, which are not always exact repeats. Identical values can stand only once.

Experiments:
N1E-115 [1] = format: functional, Mus musculus; conditions: at 50 µM
N1E-115 [2] = format: functional, Mus musculus; conditions: at 50 µM; remark: listed apart in the source
[3] = biological target: Potassium voltage-gated channel subfamily A member 3 (Mus musculus) (UniProt P16390); conditions: at 50 µM
N1E-115 [4] = assay: Blockade of peak steady-state Na+ currents of neuroblastoma cells N1E-115 at 100 uM; format: functional, Mus musculus
Method in brief: (§1)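 Same N1E-115 whole-cell recordings and solutions (holding −80 mV, room temperature, 5% DMSO). Peak Na+ current is taken at pulses to 0 mV and normalized to the current in control bathing medium. Reported as mean of at least three experiments.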

[5] = biological target: Potassium voltage-gated channel subfamily A member 3 (Mus musculus) (UniProt P16390); assay: Blockade of peak steady-state K+ currents of Kv1.3 channels in mouse fibroblasts L929 at 25 uM; format: functional
Method in brief: (§2)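 Whole-cell patch clamp at room temperature on L929 fibroblasts stably transfected with mKv1.3, grown in DMEM with 10% FCS and 300 µg/mL G418. Bath: 160 mM NaCl, 4.5 KCl, 2.0 CaCl2, 1.0 MgCl2, 5 HEPES, pH 7.4, with 5% DMSO. Pipette: 120 KF, 20 KCl, 10 HEPES, 10 EGTA, pH 7.2. Holding −80 mV, 200 ms pulses to 40 mV; peak steady-state current normalized to control bath; mean of ≥3 cells.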

[6] = biological target: Potassium voltage-gated channel subfamily A member 3 (Mus musculus) (UniProt P16390); assay: Blockade of peak steady-state K+ currents of Kv1.3 channels in mice fibroblasts L929 at 50 uM; format: functional
Method in brief: as §2

N1E-115 [7] = assay: Blockade of peak steady-state K+ currents of neuroblastoma cells N1E-115 at 100 uM; format: functional, Mus musculus
Method in brief: (§3)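 Whole-cell patch clamp at room temperature on N1E-115 neuroblastoma cells, grown in DMEM with 10% FCS. Bath: 125 mM NaCl, 5.5 KCl, 1.5 CaCl2, 2.0 MgCl2, 25 glucose, 5 HEPES, pH 7.4, with 5% DMSO. Pipette: 120 KF, 10 KCl, 10 NaCl, 10 HEPES, 10 EGTA, pH 7.2. Holding −80 mV, 100 ms pulses to 40 mV; peak steady-state K+ current normalized to control bath; mean of ≥3 cells.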

N1E-115 [8] = assay: Blockade of peak steady-state Na+ currents of neuroblastoma cells N1E-115 at 25 uM; format: functional, Mus musculus
Method in brief: as §1

[9] = biological target: Potassium voltage-gated channel subfamily A member 3 (Mus musculus) (UniProt P16390); assay: Blockade of peak steady-state K+ currents of voltage-gated potassium channel subunit Kv1.3 expressed in mouse fibroblasts L929 at 50 uM; format: functional
Method in brief: as §2

N1E-115 [10] = assay: Blockade of peak steady-state K+ currents of neuroblastoma cells N1E-115 at 25 uM; format: functional, Mus musculus
Method in brief: as §3

N1E-115 [11] = assay: Inhibition of N1E-115 cells Kv channels; format: functional, cell-based; conditions: Mus musculus
Method in brief: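 Whole-cell patch clamp on N1E-115 cells. Holding −80 mV, steps to 40 mV; room temperature, bath with 5% DMSO. Peak K+ block is measured at several concentrations, and a modified Hill equation is fitted to give the half-blocking concentration, reported ± SEM.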

[12] = biological target: T1, Potassium voltage-gated channel subfamily A member 3 (Mus musculus, UniProt P16390); assay: Blockade of peak steady-state K+ currents of voltage-gated potassium channel subunit Kv1.3 in mouse fibroblasts L929 at 50 uM; format: functional; conditions: in the assay text read “at different concentrations” for “at 50 uM”
Method in brief: as §2

[13] = biological target: Potassium voltage-gated channel subfamily A member 3 (Mus musculus) (UniProt P16390); assay: Blockade of peak steady-state K+ currents of Kv1.3 channels in mice fibroblasts L929 at 25 uM; format: functional
Method in brief: as §2

N1E-115 [14] = assay: Blockade of peak steady-state Na+ currents of neuroblastoma cells N1E-115 at 50 uM; format: functional, Mus musculus
Method in brief: as §1

[15] = biological target: T1, Potassium voltage-gated channel subfamily A member 3; assay: Inhibition of voltage-gated potassium channel subunit Kv1.3 expressed in L929 cells; format: functional, cell-based
Method in brief: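 Whole-cell patch clamp on mKv1.3-transfected L929 cells. Holding −80 mV, 200 ms steps to 40 mV; room temperature, bath with 5% DMSO. Peak K+ block is measured at several concentrations, and a modified Hill equation is fitted to give the half-blocking concentration, reported ± SEM.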

T1 sequence (P16390 whole entry): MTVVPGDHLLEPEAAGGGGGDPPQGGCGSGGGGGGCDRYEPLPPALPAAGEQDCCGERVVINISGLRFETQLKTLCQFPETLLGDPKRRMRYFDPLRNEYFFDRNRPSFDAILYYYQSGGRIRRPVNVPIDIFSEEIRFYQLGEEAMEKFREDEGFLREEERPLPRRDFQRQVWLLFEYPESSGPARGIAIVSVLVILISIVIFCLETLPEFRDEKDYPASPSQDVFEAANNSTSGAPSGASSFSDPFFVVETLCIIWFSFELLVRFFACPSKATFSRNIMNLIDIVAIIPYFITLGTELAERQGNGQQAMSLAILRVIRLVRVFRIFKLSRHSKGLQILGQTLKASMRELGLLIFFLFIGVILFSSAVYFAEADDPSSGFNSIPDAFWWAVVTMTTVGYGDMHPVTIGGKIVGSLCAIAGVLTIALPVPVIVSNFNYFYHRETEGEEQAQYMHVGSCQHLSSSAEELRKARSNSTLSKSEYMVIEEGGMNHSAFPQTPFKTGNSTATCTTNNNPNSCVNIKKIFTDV
Sequence of Potassium voltage-gated channel subfamily A member 3 (Mus musculus) (P16390 whole entry): as above

BK [3] [%] | SMILES | BNa (N1E-115 [1]) [%] | BK (N1E-115 [2]) | also measured
7 | CC1(C)CCc2c(nc3ccccc3c2O)O1 | -18 | 6% | –
70 | CC(C)c1cc2c(=O)n(C)c3ccccc3c2o1 | 11 | 42% | BK [5]: 44%; BK (N1E-115 [10]): 25%; BNa (N1E-115 [8]): 0%
83 | COc1ccc2c(c1)c1c(c(=O)n2C)CCC(C)(C)O1 | – | 39% and 52% | BK [5]: 57%; BNa (N1E-115 [14]): 4%; BNa (N1E-115 [8]): 3%; IC50 (N1E-115 [11]): 42 µM; IC50 [15]: 18 µM
23 | CC(C)c1cc2c(=O)c3ccccc3n(C)c2o1 | 0 | 15% | –
10 | COc1ccc2c(c1)c(=O)c1c(n2C)OC(C)(C)CC1 | 0 | 7% | –
13 | COc1ccc2c(OC)c3ccoc3nc2c1OC [SKIMMIANINE] | 6 | 20% | –
15 | CC1(C)CCc2c(O)nc3ccccc3c2O1 | 3 | 37% | –
4 | COc1ccc2c(c1)c1c(c(=O)n2C)CC(O)C(C)(C)O1 (configuration not stated) | 2 | 21% | –
48 | Cn1c(=O)c2c(c3ccccc31)OC(C)(C)CC2 | 7 | 65% | –
1 | Cn1c2c(c(=O)c3ccccc31)CC(C(C)(C)O)O2 (configuration not stated) | 0 | 0% | –

Second part, the molecule before the results:

SMILES | BK [3] [%] | BNa (N1E-115 [1]) [%] | BK (N1E-115 [2]) | also measured
CC1(C)Oc2nc3ccccc3c(O)c2CC1O (configuration not stated) | – | – | 0% | BNa (N1E-115 [4]): 0%
Cn1c2c(c(=O)c3cc(O)ccc31)CC(O)C(C)(C)O2 (configuration not stated) | – | – | 0% | BNa (N1E-115 [4]): 3%
Cn1c(=O)c2c(c3ccccc31)OC(C)(C)C(O)C2 (configuration not stated) | – | 4 | 15% | BK [5]: 4%
COc1ccc2c3c(c(=O)n(C)c2c1OC)C=CC(C)(C)O3 | – | 12 | 55% | BK [6]: 41%
CC1(C)Oc2nc3ccccc3c(O)c2CC1SS(=O)(=O)O (configuration not stated) | – | – | – | BK (N1E-115 [7]): 0%; BNa (N1E-115 [4]): 6%
COc1ccc2c(c1)c(=O)c1c(n2C)OC(C(C)(C)O)C1 (configuration not stated) | – | – | 0% | BK [5]: 1%; BNa (N1E-115 [8]): 0%
CC1(C)Oc2nc3ccc(Br)cc3c(O)c2CC1Br (configuration not stated) | – | 1 | 32% | BK [9]: 35%
COc1ccc2c(c1)c1c(c(=O)n2C)C=CC(C)(C)O1 | – | 12 | 64% | BK (N1E-115 [10]): 44%; BNa (N1E-115 [8]): 1%; IC50 (N1E-115 [11]): 31 µM; IC50 [12]: 10 µM; BK [13]: 88%; BK [6]: 93%
COc1ccc2c(c1)c1oc(C(C)C)cc1c(=O)n2C | 98 | 11 | 57% | BK [5]: 98%; BK (N1E-115 [10]): 32%; BNa (N1E-115 [8]): 5%; IC50 (N1E-115 [11]): 38 µM; IC50 [12]: 5 µM
CCCCC/N=c1\ccn(Cc2ccccc2)c2ccccc12 [CP-339818] | – | – | – | IC50 [12]: 0.23 µM
COc1cc2nc3occc3c(OC)c2cc1OC [KOKUSAGININE] | 51 | 0 | 22% | IC50 (N1E-115 [11]): 200 µM; IC50 [12]: 49 µM
COc1ccc2c(c1)c1c(c(=O)n2C)CC(C(C)(C)O)O1 (configuration not stated) | – | – | 0% | BK [5]: 0%; BNa (N1E-115 [8]): 0%
CC1(C)CCc2c(O)nc3ccc([N+](=O)[O-])cc3c2O1 | – | 8 | 23% | –
COc1ccc2c(c1)c(=O)c1c(n2C)OC(C)(C)C(O)C1 (configuration not stated) | – | 3 | 6% | –
Cn1c(=O)c2c(c3cc([N+](=O)[O-])ccc31)OC(C(C)(C)O)C2 (configuration not stated) | – | 0 | 4% | –
Cn1c2c(c(=O)c3cc(O)ccc31)CC(C(C)(C)O)O2 (configuration not stated) | – | – | 7% | BNa (N1E-115 [4]): 13%
CC(C)(O)C1Cc2c(O)nc3ccccc3c2O1 (configuration not stated) | – | 0 | 7% | –
Cn1c(=O)c2c(c3ccccc31)OC(C(C)(C)O)C2 (configuration not stated) | – | – | 4% | BK [5]: 3%; BNa (N1E-115 [8]): 0%
COc1ccc2c(c1)c(=O)c1cc(C(C)C)oc1n2C | 44 | 1 | 33% | –
Cn1c2c(c(=O)c3ccccc31)CC(O)C(C)(C)O2 (configuration not stated) | – | 0 | 0% | –
COc1ccc2c(c1)c1oc(C(C)C)c(S(=O)(=O)[O-])c1c(=O)n2C.[Na+] | – | – | – | BK (N1E-115 [10]): 0%; BNa (N1E-115 [8]): 0%
Cn1c(=O)c2c(c3cc([N+](=O)[O-])ccc31)OC(C)(C)CC2 | – | – | 14% | BK [5]: 7%; BNa (N1E-115 [8]): 0%
COc1c2ccccc2nc2occc12 [DICTAMNINE] | 23 | 0 | 31% | –
COc1ccc(CCCN2CCC(COC(c3ccccc3)c3ccccc3)CC2)cc1 | – | – | – | IC50 [12]: 0.28 µM
